Data published in PubChem BioAssay AID463143 (The Scripps Research Institute Molecular Screening Center, 2010).
Activity calls are given as the source filed them.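 The calls were made as follows: active = fold change in liver X receptor activation above 2; inactive = the rest.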

Target: Oxysterols receptor LXR-beta (Homo sapiens) (UniProt P55055)
Test: activation of LXR ligand-binding domain – cell-based, luminescence, single concentration, powder samples, selectivity assay for RORA inverse agonist project, late-stage follow-up (AID 463143)
Settings: HEK293T GAL4-LXR LBD luciferase reporter, 18-24 h; at 10 µM; stronger effect = higher value
Method in brief: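 Material: HEK293T cells carrying GAL4-LXR ligand-binding-domain fusion plus UAS-luciferase reporter / Doses: single nominal dose of 10 µM per compound / Incubation: 20 h compound exposure / Measured by: luciferase luminescence / Read-out: fold change versus DMSO vehicle / Controls: DMSO-treated cells as vehicle reference / Repeats: six replicates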

Chain of Oxysterols receptor LXR-beta (Homo sapiens) (P55055 whole entry, looked up, the tested form may be a part): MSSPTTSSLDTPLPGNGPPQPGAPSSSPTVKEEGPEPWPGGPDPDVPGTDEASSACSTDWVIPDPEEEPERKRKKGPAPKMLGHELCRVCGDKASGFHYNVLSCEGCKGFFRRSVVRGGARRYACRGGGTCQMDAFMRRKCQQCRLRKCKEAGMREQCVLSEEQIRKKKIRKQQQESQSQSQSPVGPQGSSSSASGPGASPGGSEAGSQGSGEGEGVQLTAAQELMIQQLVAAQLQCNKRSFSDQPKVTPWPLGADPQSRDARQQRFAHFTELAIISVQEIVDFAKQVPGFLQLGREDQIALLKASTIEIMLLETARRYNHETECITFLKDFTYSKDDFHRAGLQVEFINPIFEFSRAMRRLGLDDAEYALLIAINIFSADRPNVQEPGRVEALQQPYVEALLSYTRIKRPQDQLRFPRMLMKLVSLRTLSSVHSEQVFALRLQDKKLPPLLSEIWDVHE

Row | Structure (SMILES) | fold change
1 | O=C(Nc1ccc(C(O)(C(F)(F)F)C(F)(F)F)cc1)c1ccccc1C(F)(F)F | 0.958 (inactive)
2 | O=S(=O)(Nc1ccc(C(O)(C(F)(F)F)C(F)(F)F)cc1)c1cccs1 | 1.39 (inactive)
3 | O=C(Nc1ccc(C(O)(C(F)(F)F)C(F)(F)F)cc1)c1ccc(F)cc1F | 1.39 (inactive)

Second part, the compound after the results:

Row | fold change | Structure (SMILES)
4 | 1.04 (inactive) | O=C(Nc1ccc(C(O)(C(F)(F)F)C(F)(F)F)cc1)c1ccc(F)cc1Cl
5 | 0.937 (inactive) | O=C(Nc1ccc(C(O)(C(F)(F)F)C(F)(F)F)cc1)c1c(F)cccc1F
6 | 1.15 (inactive) | O=C(Nc1ccc(C(O)(C(F)(F)F)C(F)(F)F)cc1)c1ccc(Cl)cc1
